Experimental data taken from ChEMBL document CHEMBL3822438, “Chlorin p6-Based Water-Soluble Amino Acid Derivatives as Potent Photosensitizers for Photodynamic Therapy” (J Med Chem, 2016).

Tests used:
[1] = Dark toxicity in mouse B16F10 cells assessed as cell viability after 48 hrs by cell counting kit-8 based spectrophotometric analysis; design: species or system B16-F10; conditions: for IC50 at 48 h: mouse, B16F10 cells
In short: (§1)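 CCK-8 dark toxicity. 5×10^3 cells seeded in 10% FBS medium (A375 in DMEM, B16-F10 in RPMI 1640). Exposed to graded compound concentrations for 48 h at 37 °C, kept in the dark. Fresh medium and CCK-8 added for 1.5 h, then absorbance read at 450 nm to give IC50. Ratio is dark IC50 over IC50 under light.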

[2] = Phototoxicity in mouse B16F10 cells assessed as cell viability after 24 hrs followed by irradiation with diode laser at 10 J/cm'2 measured after 24 hrs by cell counting kit-8 based spectrophotometric analysis; assay type: functional, B16-F10
In short: (§2)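 Phototoxicity by CCK-8. Cells loaded with a range of compound concentrations for 24 h at 37 °C, irradiated with a 678 nm diode laser at 10 J/cm², then incubated a further 24 h. Viability read as absorbance at 450 nm after 1.5 h with CCK-8.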

[3] = Ratio of IC50 for dark toxicity to IC50 for phototoxicity in mouse B16F10 cells by cell counting kit-8 based spectrophotometric analysis; design: species or system B16-F10; conditions: for selectivity ratio: B16F10 cells, read-out: Ratio IC50; in short: as §1
A-375 [4] = assay: (§3) Dark toxicity in human A375 cells assessed as cell viability after 48 hrs by cell counting kit-8 based spectrophotometric analysis; conditions: a-375; in short: as §1
A-375 [5] = assay: Phototoxicity in human A375 cells assessed as cell viability after 24 hrs followed by irradiation with diode laser at 10 J/cm'2 measured after 24 hrs by cell counting kit-8 based spectrophotometric analysis; assay type: functional; in short: as §2
[6] = Ratio of IC50 for dark toxicity to IC50 for phototoxicity in human A375 cells; assay type: cell-based, A-375; conditions: for selectivity ratio: A375 cells, read-out: Ratio IC50; in short: as §1
[7] = Dark toxicity in mouse B16F10 cells assessed as cell viability after 48 hrs by MTT assay; assay type: cell-based, B16-F10; conditions: b16-f10
In short: (§4)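 B16-F10 cells in RPMI 1640 with 10% FBS. Dark arm: compound for 48 h. Light arm: compound for 24 h, then 678 nm diode laser at 10 J/cm², then a further 24 h. Read-out by MTT for 4 h, formazan dissolved in DMSO, absorbance at 490 nm. Ratio is dark IC50 over light IC50.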

[8] = Phototoxicity in mouse B16F10 cells assessed as cell viability after 24 hrs followed by irradiation with diode laser at 10 J/cm'2 measured after 24 hrs by MTT assay; assay type: functional, cell-based, B16-F10; conditions: b16-f10; in short: as §4
[9] = Ratio of IC50 for dark toxicity to IC50 for phototoxicity in mouse B16F10 cells by MTT assay; assay type: cell-based, B16-F10; conditions: b16-f10; in short: as §4
[10] = as §3; design: species or system A-375; conditions: human, A375 cells; in short: as §1
[11] = Aqueous solubility of the compound in PBS buffer at pH 7.4; assay type: physicochemical
[12] = Mus musculus, B16-F10, light or radiation study, 24 h
[13] = Homo sapiens, A-375, light or radiation study, 24 h

## VERTEPORFIN
[1]; b16-f10
  IC50: 24.9 µM
[2]; b16-f10
  IC50: 1.2 µM
[3]; b16-f10
  Ratio IC50: 20.77
A-375 [4]
  IC50: 36.3 µM
A-375 [5]; a-375
  IC50: 2.06 µM
[6]; a-375
  Ratio IC50: 17.64
[7]
  IC50: 25 µM
[8]
  IC50: 1.07 µM
[9]
  Ratio IC50: 23.39

## CCC1=C(C)c2cc3[nH]c(cc4nc(c(C(=O)OC)c5[nH]c(cc1n2)c(C)c5C(=O)OC)C(CCC(=O)O)=C4C)[C@@]1(C)C3=CC=C(C(=O)OC)[C@H]1C(=O)OC
[1]
  IC50 at 48 h: 15.3 µM
[2]; [12]
  IC50: 0.92 µM
[3]
  selectivity ratio: 16.7
[10]
  IC50 at 48 h: 22.8 µM
A-375 [5]; [13]
  IC50: 1.47 µM
[6]
  selectivity ratio: 15.5

## CCC1=C(C)c2cc3[nH]c(cc4nc(c(C(=O)OC)c5[nH]c(cc1n2)c(C)c5C(=O)OC)C(CCC(=O)N[C@@H](CCC(=O)O)C(=O)O)=C4C)[C@@]1(C)C3=CC=C(C(=O)OC)[C@H]1C(=O)OC
[1]
  IC50 at 48 h: 224 µM
[2]; [12]
  IC50: 4.06 µM
[3]
  selectivity ratio: 55.3
[10]
  IC50 at 48 h: 286 µM
A-375 [5]; [13]
  IC50: 7.1 µM
[6]
  selectivity ratio: 40.3

## C=Cc1c(C)c2cc3nc(c(C(=O)OC)c4[nH]c(cc5nc(cc1[nH]2)C(C)=C5CC)c(C)c4C(=O)OC)[C@@H](CCC(=O)O)[C@@H]3C
[11]
  solubility: < 1.6 µM
[1]
  IC50 at 48 h: 15.7 µM
[2]; [12]
  IC50: 0.3 µM
[3]
  selectivity ratio: 52.2
[10]
  IC50 at 48 h: 31.3 µM
A-375 [5]; [13]
  IC50: 0.52 µM
[6]
  selectivity ratio: 60.2
